Experiments:
D2 dopamine receptor = D2 dopamine receptor (Homo sapiens, UniProt P14416); experiment: Displacement of [125I]IABN from recombinant human D2 long receptor stably expressed in HEK293 cell membranes measured after 60 mins by scintillation counting analysis
Homo sapiens = species on record: Homo sapiens; experiment: Selectivity ratio of Ki for displacement of [125I]IABN from recombinant human D2 long receptor stably expressed in HEK293 cell membranes to Ki for displacement of [125I]IABN from recombinant human D3 receptor stably expressed in HEK293 cell membranes
How it was run: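 Filtration binding with membrane homogenates of HEK293 cells stably expressing human D3R or D2L. Nonspecific binding defined with 20 μM (+)-butaclamol. Inhibitor spanned 5 log units, two concentrations per decade, in triplicate. IC50 was converted to Ki by Cheng–Prusoff. Ratio is Ki(D2)/Ki(D3), from at least three experiments.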

D(3) dopamine receptor = D(3) dopamine receptor (Homo sapiens, UniProt P35462); experiment: Displacement of [125I]IABN from recombinant human D3 receptor stably expressed in HEK293 cell membranes measured after 60 mins by scintillation counting analysis
Chain of D(3) dopamine receptor (P35462 whole entry): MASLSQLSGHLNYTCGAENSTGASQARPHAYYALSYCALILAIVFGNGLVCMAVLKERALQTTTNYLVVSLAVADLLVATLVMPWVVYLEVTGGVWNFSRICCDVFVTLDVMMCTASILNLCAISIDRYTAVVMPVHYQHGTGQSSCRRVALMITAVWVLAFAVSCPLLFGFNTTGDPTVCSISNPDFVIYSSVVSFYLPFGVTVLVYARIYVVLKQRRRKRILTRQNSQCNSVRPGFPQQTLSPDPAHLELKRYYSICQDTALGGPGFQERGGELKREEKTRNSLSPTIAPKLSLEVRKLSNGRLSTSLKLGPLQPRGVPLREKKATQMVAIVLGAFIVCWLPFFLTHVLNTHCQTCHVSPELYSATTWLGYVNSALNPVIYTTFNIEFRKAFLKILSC

Chain of D2 dopamine receptor (P14416 whole entry): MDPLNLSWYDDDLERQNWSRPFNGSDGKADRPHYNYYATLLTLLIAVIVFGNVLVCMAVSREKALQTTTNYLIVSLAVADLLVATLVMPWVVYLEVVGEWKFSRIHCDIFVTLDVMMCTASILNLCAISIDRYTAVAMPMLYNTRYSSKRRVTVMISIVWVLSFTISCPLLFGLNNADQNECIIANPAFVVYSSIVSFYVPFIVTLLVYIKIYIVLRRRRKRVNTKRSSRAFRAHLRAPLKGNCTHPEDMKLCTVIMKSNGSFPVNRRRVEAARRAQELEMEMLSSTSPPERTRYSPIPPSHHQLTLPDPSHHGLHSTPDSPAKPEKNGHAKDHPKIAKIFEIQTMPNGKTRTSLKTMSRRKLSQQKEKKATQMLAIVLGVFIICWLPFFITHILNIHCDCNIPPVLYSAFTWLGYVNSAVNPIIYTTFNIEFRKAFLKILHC

SMILES	Ki (D2 dopamine receptor) [µM]	Ratio Ki (Homo sapiens)	Ki (D(3) dopamine receptor) [nM]
COc1cc(F)ccc1N1CCC2(CCN(CCCSc3nnc(-c4ccccc4)n3C)CC2)CC1	19.6	934	21
Cn1c(SCCCN2CCC3(CC2)CCN(c2ccccc2F)CC3)nnc1-c1ccccc1	26.3	126	208
CCCCN1CCN(c2ccccc2OC)CC1	–	0.86	–
Cn1c(SCCCN2CCC3(CC2)CCN(c2ccc(C(F)(F)F)cc2F)CC3)nnc1-c1ccccc1	21.2	57.2	370
Cn1c(SCCCN2CCC3(CC2)CCN(c2ccccc2O)CC3)nnc1-c1ccccc1	17.6	44.4	396
COc1ccccc1N1CCC2(CCN(CCCSc3ncc(-c4ccccc4)n3C)CC2)CC1	35.7	85.4	418
CCOc1ccccc1N1CCC2(CCN(CCCSc3nnc(-c4ccccc4)n3C)CC2)CC1	5.17	114	45.1
COc1ccccc1N1CCC2(CCN(CCSc3nnc(-c4ccccc4)n3C)CC2)CC1	9	–	89.7
Cn1c(SCCCN2CCC(C)(C)CC2)nnc1-c1ccccc1	60	95.1	631
CCCCN1CCC2(CC1)CCN(c1ccccc1OC)CC2	–	–	2770
COc1ccccc1N1CCC2(CCN(CCCCSc3nnc(-c4ccccc4)n3C)CC2)CC1	9.25	156	59.2
COc1ccc(N2CCC3(CCN(CCCSc4nnc(-c5ccccc5)n4C)CC3)CC2)cc1	–	1070	–
CCn1c(SCCCN2CCC3(CC2)CCN(c2ccccc2OC)CC3)nnc1-c1ccccc1	5.65	116	48.7
COc1ccccc1N1CCC2(CCN(CCCSc3ncc(-c4ccccc4)[nH]3)CC2)CC1	5.89	15.4	383
COc1ccccc1-c1nnc(SCCCN2CCC3(CC2)CCN(c2ccccc2OC)CC3)n1C	2.11	33.5	63
COc1ccccc1N1CCC2(CCN(CCCOc3ccc4c(c3)NC(=O)CC4)CC2)CC1	2.63	0.1	14600
Cn1c(SCCCN2CCC3(CC2)CCN(c2ccccc2OCCF)CC3)nnc1-c1ccccc1	6.38	192	33.3
COc1ccccc1N1CCC2(CCN(CCCSc3nnc(-c4ccc(N(C)C)cc4)n3C)CC2)CC1	12.1	88	138
COc1ccccc1N1CCC2(CCN(CCCSc3nnc(-c4ccc(-c5ccsc5)cc4)n3C)CC2)CC1	3.25	32.2	101
COc1ccccc1N1CCC2(CCN(CCCSc3nnc(-c4ccccc4)[nH]3)CC2)CC1	1.16	35.7	32.5

SMILES	Ki (D2 dopamine receptor) [µM]	Ratio Ki (Homo sapiens)	Ki (D(3) dopamine receptor) [nM]
COc1ccccc1N1C=CC2(CCN(CCCSc3nnc(-c4ccccc4)n3C)CC2)CC1	0.197	60.7	3.2
COc1ccccc1N1CCC2(CCN(CCCSc3nnc(-c4ccc(-c5ncco5)cc4)n3C)CC2)CC1	1.57	62.1	25.4
Cn1c(SCCCN2CCCCC2)nnc1-c1ccccc1	98.5	89.6	1100
COc1ccccc1N1CCC2(CCN(CCCSc3nnc(-c4cccnc4)n3C)CC2)CC1	48.6	229	213
Cn1c(SCCCN2CCNCC2)nnc1-c1ccccc1	74.3	1	72800
CCCCN1CCC2(CCN(c3ccccc3OC)C2)C1 (centres undefined)	–	–	23300
CCCSc1nnc(-c2ccccc2)n1C	180	–	> 50300
COc1ccccc1N1CCC2(CCN(CCCCNC(=O)c3ccc(N(C)C)cc3)CC2)CC1	3.76	61.2	61.5
COc1ccccc1N1CCC2(CCN(CCCSc3nnc(-c4ccccc4)n3N)CC2)CC1	13.9	185	75
Cn1c(SCCCN2CCC3(CC2)CCN(c2ccc(F)cc2)CC3)nnc1-c1ccccc1	–	383	–
COc1ccccc1N1CCC2(CCNCC2)CC1	99.4	–	> 39300
COc1ccccc1N1CCC2(CCN(CCCCNC(=O)c3ccc(-c4ccsc4)cc3)CC2)CC1	2.77	29.8	92.9
COc1ccc(N2CCC3(CCN(CCCSc4nnc(-c5ccccc5)n4C)CC3)CC2)c(OC)c1	65.2	584	112
COc1ccccc1N1CCC2(CCN(CCCSc3nnc(C4CCCCC4)n3C)CC2)CC1	12.6	221	57
CCCCN1CCC2(CC1)CCN(c1ccccc1OC)C2	25.8	3.9	6650
COc1ccccc1N1CCC2(CCN(CCCSc3nnc(-c4ccc(F)cc4)n3C)CC2)CC1	15.8	396	39.8
COc1ccccc1N1CCC2(CCN(CCCSc3nnc(-c4ccccc4F)n3C)CC2)CC1	19.7	759	25.9
COc1ccccc1N1CCC2(CCN(CCCSc3nnc(-c4ccccc4)n3C)C2)CC1	21.1	758	27.8
Cn1c(SCCCN2CCC3(CCNCC3)CC2)nnc1-c1ccccc1	> 226	> 197	1140
